{"source": "paper PMC3040319", "about": "(Pharmaceutical Research, 2010)", "key": {"genomic DNA": {"tested_on": "genomic DNA", "assay": "Platinum-DNA adduct formation in primary mouse hepatocytes", "format": "cell-based", "outline": "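Attached wild-type or Oct1-/- mouse hepatocytes were exposed to 10 μM test compound for 1 h at 37°C in serum-free medium, with or without OCT1 inhibitor. Cells were then washed with ice-cold PBS. Genomic DNA was kit-purified. DNA-bound Pt was measured by ICP-MS, and DNA by A260 from the same preparation. Adduct level expressed as pmol Pt/μg DNA.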"}, "[1]": {"assay": "Plasma platinum pharmacokinetics in Oct1+/+ and Oct1-/- mice", "format": "in vivo, mouse", "settings": "single i.v. 8 mg/kg", "outline": "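Male FVB Oct1+/+ and Oct1-/- mice (8 weeks) received a single tail-vein dose of 8 mg/kg in saline. Heparinised plasma was taken by heart puncture at 15 and 30 min and at 1, 2, 3, 4, 8, 10, 24 and 48 h. Total Pt in 5 μl plasma and in urine was measured by ICP-MS. Parameters (Vss, CL, renal CL) came from two-compartment analysis.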"}, "Kim-1": {"tested_on": "Kim-1", "assay": "Renal Kim-1 mRNA by qRT-PCR in the CDPCP toxicity study", "format": "in vivo, mouse", "settings": "i.v. once weekly for 3 weeks", "outline": "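Same weekly ×3 tail-vein regimen with saline controls; kidneys were harvested 24 h after the last dose. Kidney RNA was extracted with Trizol and DNase I-treated, then reverse-transcribed. Taqman qRT-PCR for Kim-1 used GAPDH as internal control: 95°C 20 s, then 40 cycles of 95°C 3 s and 60°C 30 s. Results expressed as fold over saline.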"}}}
{"smiles": "[NH3+][Pt-2]([NH3+])([Cl])[n+]1ccccc1", "note": "(stereo not drawn) [CDPCP, cis-diammine(pyridine)chloroplatinum(II)]", "values": [{"measurement": "platinum-DNA adduct level, fold greater in wild-type than Oct1-/-", "setting": "genomic DNA; 10 μM, 1 h", "result": 2.4, "unit": "fold"}, {"measurement": "platinum-DNA adduct level", "setting": "genomic DNA; hepatocytes from Oct1-/- mice, 10 μM, 1 h", "result": "0.0351 ± 0.00344", "unit": "pmol/μg DNA"}, {"measurement": "platinum-DNA adduct level", "setting": "genomic DNA; hepatocytes from Oct1-/- mice, 10 μM, 1 h, disopyramide 150 μM", "result": "0.0338 ± 0.00798", "unit": "pmol/μg DNA"}, {"measurement": "platinum-DNA adduct level", "setting": "genomic DNA; hepatocytes from Oct1 wild-type mice, 10 μM, 1 h", "result": "0.0857 ± 0.0232", "unit": "pmol/μg DNA"}, {"measurement": "platinum-DNA adduct level", "setting": "genomic DNA; hepatocytes from Oct1 wild-type mice, 10 μM, 1 h, disopyramide 150 μM", "result": "0.0233 ± 0.00847", "unit": "pmol/μg DNA"}, {"measurement": "fold decrease in platinum-DNA adduct formation by disopyramide", "setting": "genomic DNA; hepatocytes from Oct1 wild-type mice, disopyramide 150 μM", "result": 3.7, "unit": "fold"}, {"measurement": "contribution of renal clearance to total clearance of platinum from plasma", "setting": "[1]; both Oct1+/+ and Oct1-/- mice", "result": "about 50%"}, {"measurement": "volume of distribution, Oct1 wild-type as fold of Oct1-/-", "setting": "[1]", "result": 1.77, "unit": "fold"}, {"measurement": "renal mRNA levels of Kim-1, fold over saline control", "setting": "Kim-1; Oct1+/+ mice", "result": 19.3, "unit": "fold"}, {"measurement": "renal mRNA levels of Kim-1, fold over saline control", "setting": "Kim-1; Oct1-/- mice", "result": 117, "unit": "fold"}]}
